Data as given in ChEMBL document CHEMBL4334552, “Discovery of BMS-986260, a Potent, Selective, and Orally Bioavailable TGFβR1 Inhibitor as an Immuno-oncology Agent” (ACS Med Chem Lett, 2020).
≈ marks a conversion by molar mass, not a printed value. Calls of active or inactive are those of the source. The rule behind the calls is not given here.

Tests used:
[1] = Clearance in Balb/C mouse at 5 mg/kg, iv; type: ADME, organism-based; details: in vivo
Summary of the method: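 Male Balb/C mice, n = 3, dosed at 5 mg/kg iv or 10 mg/kg po. The vehicle was 70% 25 mM acetate buffer pH 4.0, 5% ethanol and 25% PEG 400.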

[2] = molecular target: T1, TGF-beta receptor type-1 (Homo sapiens, UniProt P36897); test: Inhibition of TGFBR1 in TGFbeta-stimulated human NHLF cells assessed as reduction in SMAD2 nuclear translocation
T1 sequence (P36897 whole entry): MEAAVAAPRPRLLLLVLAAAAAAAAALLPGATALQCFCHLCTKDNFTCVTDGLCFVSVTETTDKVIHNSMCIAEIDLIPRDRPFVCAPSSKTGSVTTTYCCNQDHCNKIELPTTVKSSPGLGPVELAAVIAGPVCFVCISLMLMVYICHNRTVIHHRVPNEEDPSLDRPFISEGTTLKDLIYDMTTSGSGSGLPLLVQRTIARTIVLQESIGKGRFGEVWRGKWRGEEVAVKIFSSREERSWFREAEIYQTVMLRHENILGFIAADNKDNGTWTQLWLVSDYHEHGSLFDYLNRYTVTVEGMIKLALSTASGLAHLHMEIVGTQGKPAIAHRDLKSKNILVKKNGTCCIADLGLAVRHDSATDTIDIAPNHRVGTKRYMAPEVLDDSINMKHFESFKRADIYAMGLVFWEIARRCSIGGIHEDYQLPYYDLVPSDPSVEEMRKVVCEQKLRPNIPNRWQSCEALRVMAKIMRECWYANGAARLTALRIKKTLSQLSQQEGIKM

[3] = Intrinsic permeability in human Caco2 cells; type: ADME, cell-based; details: Caco-2
[4] = Half life in human liver microsomes in presence of NADPH; type: ADME, Microsome
[5] = Total AUC in Beagle dog at 1 mg/kg, iv; type: ADME, organism-based, Canis lupus familiaris; design: dose 1 mg/kg, time AUCmax, route intravenous; details: in vivo
Summary of the method: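 Male Beagle dogs (n = 2) were pretreated with pentagastrin and dosed iv at 1 mg/kg and po at 5 mg/kg. The oral vehicle was 5% ethanol, 45% PEG400 and 50% 25 mM acetate buffer pH 4.0. The iv vehicle was 5:45:50 EtOH/PEG400/saline at 1 mL/kg.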

[6] = Protein binding in human serum assessed as unbound fraction; type: ADME, cell-free
[7] = Half life in rat hepatocytes; type: ADME, cell-based, Hepatocyte
[8] = Cardiovascular toxicity in rat 1 mg/kg, po dosed every 3 days on and 4 days off treatment regime for 1 month; type: organism-based; details: in vivo
[9] = Oral bioavailability in Balb/C mouse at 10 mg/kg; type: ADME, organism-based; details: in vivo
Summary of the method: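 Male Balb/C mice (n = 3) dosed iv at 5 mg/kg and po at 10 mg/kg. Vehicle was 70% 25 mM acetate buffer pH 4.0, 5% ethanol and 25% PEG 400.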

[10] = Aqueous solubility of the compound at pH 6.5; type: physicochemical; details: aqueous solution, read-out: solubility
[11] = Clearance in Sprague Dawley rat at 5 mg/kg, iv; type: ADME, organism-based; details: in vivo
Summary of the method: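 Male Sprague–Dawley rats, n = 3, given 5 mg/kg iv or 10 mg/kg po as a PEG400 solution.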

[12] = Half life in dog liver microsomes in presence of NADPH; type: ADME, Canis lupus familiaris, Microsome
[13] = tested on: MC-38; test: Antitumour activity against mouse MC38 cells allografted in C57Bl/6 mouse assessed as reduction in tumour growth at 3.75 to 15 mg/kg, po qd for 28 days cotreated with anti-PD1 at 10 mg/kg, ip every 4 days for 3 doses measured for ten doubling times after cessation of treatment by digital caliper analysis; type: functional, organism-based
Summary of the method: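 C57/BL6 mice received 0.1 mL of MC38 cells (1 × 10^7 cells/mL) subcutaneously in the right flank. Mice were randomized at about 100 mm3, typically day 5. Oral dosing was once daily for 28 days at 3.75, 7.5 or 15 mg/kg. Anti-PD-1 was given at 10 mg/kg IP every 4 days for three doses. Isotype IgG1 MOPC-21 served as control on the same schedule.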

[14] = Efflux ratio of permeability in human Caco2 cells; type: ADME, cell-based; details: Caco-2
[15] = molecular target: Cytochrome P450 2D6 (Homo sapiens, UniProt P10635); test: Induction of recombinant CYP2D6 (unknown origin) up to 24 microM; type: ADME; details: recombinant enzyme
Cytochrome P450 2D6, sequence (P10635 whole entry): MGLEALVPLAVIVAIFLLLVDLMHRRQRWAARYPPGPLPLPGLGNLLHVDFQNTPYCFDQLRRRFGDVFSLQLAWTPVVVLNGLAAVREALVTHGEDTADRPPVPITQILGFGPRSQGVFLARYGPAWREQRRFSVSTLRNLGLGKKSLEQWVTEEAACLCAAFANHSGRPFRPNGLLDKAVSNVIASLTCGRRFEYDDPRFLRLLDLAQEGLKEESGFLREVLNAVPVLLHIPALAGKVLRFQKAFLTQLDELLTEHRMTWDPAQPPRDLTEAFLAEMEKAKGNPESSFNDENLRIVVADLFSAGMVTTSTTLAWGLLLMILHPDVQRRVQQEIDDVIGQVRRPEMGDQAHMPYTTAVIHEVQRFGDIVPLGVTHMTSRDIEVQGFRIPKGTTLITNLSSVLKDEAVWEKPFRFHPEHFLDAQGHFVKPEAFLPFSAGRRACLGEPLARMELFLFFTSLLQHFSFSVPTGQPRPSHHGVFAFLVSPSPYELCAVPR

[16] = molecular target: T2, Cytochrome P450 2C8 (Homo sapiens, UniProt P10632); test: Inhibition of recombinant CYP2C8 (unknown origin); type: ADME
T2 sequence (P10632 whole entry): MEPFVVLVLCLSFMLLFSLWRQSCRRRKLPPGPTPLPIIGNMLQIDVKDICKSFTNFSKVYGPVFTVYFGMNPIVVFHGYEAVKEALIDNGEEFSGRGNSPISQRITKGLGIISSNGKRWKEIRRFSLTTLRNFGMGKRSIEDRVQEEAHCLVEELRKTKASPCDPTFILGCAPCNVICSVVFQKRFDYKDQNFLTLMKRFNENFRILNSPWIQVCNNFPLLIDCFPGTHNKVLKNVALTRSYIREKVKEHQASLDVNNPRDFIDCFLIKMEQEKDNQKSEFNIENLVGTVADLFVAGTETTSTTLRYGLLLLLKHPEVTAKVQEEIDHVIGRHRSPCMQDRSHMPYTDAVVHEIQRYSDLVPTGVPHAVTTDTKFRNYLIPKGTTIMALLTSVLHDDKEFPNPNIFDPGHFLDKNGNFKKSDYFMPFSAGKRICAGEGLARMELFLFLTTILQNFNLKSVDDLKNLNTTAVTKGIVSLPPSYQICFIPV

[17] = Half life in Beagle dog at 1 mg/kg, iv; type: ADME, organism-based, Canis lupus familiaris; details: in vivo
Summary of the method: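 Male Beagle dogs (n = 2) pretreated with pentagastrin were given 1 mg/kg iv in 5:45:50 EtOH/PEG400/saline at 1 mL/kg. A 5 mg/kg oral arm used 5% ethanol, 45% PEG400, 50% 25 mM acetate buffer pH 4.0. Half-life was from the iv arm.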

[18] = molecular target: T3, TGF-beta receptor type-1 (Mus musculus, UniProt Q64729); test: Inhibition of TGFbetaR1 in TGFbeta-stimulated mouse NIH3T3 cells assessed as reduction in SMAD3 phosphorylation; type: cell-based
T3 sequence (Q64729 whole entry): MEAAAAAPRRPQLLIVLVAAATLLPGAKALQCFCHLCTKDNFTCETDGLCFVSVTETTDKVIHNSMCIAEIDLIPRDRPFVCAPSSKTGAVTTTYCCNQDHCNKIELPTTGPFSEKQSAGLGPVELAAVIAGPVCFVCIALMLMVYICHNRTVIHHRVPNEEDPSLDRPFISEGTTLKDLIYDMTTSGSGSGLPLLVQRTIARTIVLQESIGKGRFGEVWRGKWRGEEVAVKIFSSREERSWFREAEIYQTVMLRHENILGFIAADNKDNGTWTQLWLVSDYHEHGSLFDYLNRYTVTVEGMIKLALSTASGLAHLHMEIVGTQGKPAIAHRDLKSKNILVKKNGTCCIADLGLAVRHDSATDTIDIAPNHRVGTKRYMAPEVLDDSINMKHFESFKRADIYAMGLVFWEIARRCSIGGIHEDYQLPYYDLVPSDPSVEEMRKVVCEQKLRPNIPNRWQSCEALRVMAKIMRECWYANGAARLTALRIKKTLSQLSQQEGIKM

[19] = Half life in mouse liver microsomes in presence of UGT/UDPGA; type: ADME, Microsome
[20] = molecular target: T2, Cytochrome P450 2C8; test: Induction of recombinant CYP2C8 (unknown origin) up to 24 microM; type: ADME; details: recombinant enzyme

N#Cc1cnc2ccc(-c3c(-c4ccc(F)c(Cl)c4)ncn3CCO)nn12
clearance [1]: 8.3 mL/min/kg
IC50 [2]: 190 nM
Papp [3]: 27.2 ×10⁻⁶ cm/s
half-life [4]: 0.383 h
AUC [5]: 7 µM·h
fraction unbound [6]: 0.1
half-life [7]: 5.33 h
Activity [8]: Non-Toxic
bioavailability [9]: > 100%
solubility [10]: 47 µg/mL (≈ 123 µM)
clearance [11]: 5.6 mL/min/kg
half-life [12]: 0.617 h
inhibition [13]: Active
efflux ratio [14]: 2.5
Activity [15]: Not Active
IC50 [16]: > 20000 nM
half-life [17]: 5 h
IC50 [18]: 50 nM
half-life [19]: > 2 h
Activity [20]: Not Active
